Experimental data taken from ChEMBL document CHEMBL1145640 (Bioorg Med Chem Lett, 2008).
Calls of active or inactive are those of the source. No cut-off for these calls is given here.

Legend:
[1] = target: Glutamate receptor ionotropic, NMDA 2B (Rattus norvegicus, UniProt Q00960); test: Displacement of [3H]ifenprodil from rat brain membrane NR2B receptor
[2] = target: Glutamate receptor ionotropic, NMDA 2B (Rattus norvegicus) (UniProt Q00960); test: Displacement of [3H]ifenprodil from rat brain membrane NR2B receptor relative to ifenprodil
[3] = Stability in frogs Ringer buffer in presence of N-acetyl cysteine methyl ester by HPLC; assay type: physicochemical; details: frog's Ringer buffer with N-acetyl cysteine methyl ester
How it was run: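 Half-life in frog's Ringer buffer, pH 7.4, followed by HPLC peak-area decrease over time in presence of excess N-acetyl cysteine methyl ester; NACME and compound levels varied per run (mM range); reactivity also expressed in relative terms.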

[4] = target: T1, Glutamate NMDA receptor; GRIN1/GRIN2B (Homo sapiens, UniProt Q05586+Q13224); test: Inhibition of NR1/NR2B receptor expressed in xenopus oocytes assessed as effect on L-glutamate and glycine-induced current response at 10 uM; assay type: cell-based; details: Oocyte
[5] = Stability in frogs Ringer buffer by HPLC; assay type: physicochemical; details: frog's Ringer buffer
[6] = target: T1, Glutamate NMDA receptor; GRIN1/GRIN2B; test: Inhibition of NR1/NR2B receptor expressed in xenopus oocytes assessed as effect on L-glutamate and glycine-induced current response relative to ifenprodil; assay type: cell-based; details: Oocyte
How it was run: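 Two-electrode voltage clamp on Xenopus oocytes expressing wild-type NR1/NR2B. Currents evoked by saturating L-glutamate plus glycine, 100 µM each; compound applied during the NMDA response and change in current size measured.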

[7] = target: T1, Glutamate NMDA receptor; GRIN1/GRIN2B; test: Inhibition of N-terminal domain truncated NR1/NR2B receptor expressed in xenopus oocytes assessed as effect on L-glutamate and glycine-induced current response; assay type: cell-based, Oocyte
[8] = target: T2, Glutamate NMDA receptor; GRIN1/GRIN2A (Homo sapiens, UniProt Q05586+Q12879); test: Activity at NR1/NR2A receptor expressed in xenopus oocytes assessed as Inhibition of L-glutamate and glycine-induced current response at 100 uM; assay type: cell-based; details: Oocyte
[9] = target: T2, Glutamate NMDA receptor; GRIN1/GRIN2A; test: Activity at NR1/NR2A receptor expressed in xenopus oocytes assessed as effect on L-glutamate and glycine-induced current response; assay type: cell-based, Oocyte
[10] = target: T1, Glutamate NMDA receptor; GRIN1/GRIN2B; test: Inhibition of NR1/NR2B receptor expressed in xenopus oocytes assessed as effect on L-glutamate and glycine-induced current response; assay type: cell-based, Oocyte
How it was run: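 Two-electrode voltage clamp on Xenopus oocytes expressing wild-type NR1/NR2B receptors. NMDA currents were evoked with saturating L-glutamate plus glycine. The compound was applied during an ongoing NMDA response, and the change in current amplitude it induced was measured.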

[11] = target: T2, Glutamate NMDA receptor; GRIN1/GRIN2A; test: Inhibition of NR1/NR2A receptor expressed in xenopus oocytes assessed as effect on L-glutamate and glycine-induced current response; assay type: cell-based, Oocyte
[12] = target: T1, Glutamate NMDA receptor; GRIN1/GRIN2B; test: Inhibition of N-terminal domain truncated NR1/NR2B receptor expressed in xenopus oocytes assessed as effect on L-glutamate and glycine-induced current response upto 100 uM; assay type: cell-based; details: Oocyte

Chain of Glutamate receptor ionotropic, NMDA 2B (Rattus norvegicus) (Q00960 27-1482 limits assumed): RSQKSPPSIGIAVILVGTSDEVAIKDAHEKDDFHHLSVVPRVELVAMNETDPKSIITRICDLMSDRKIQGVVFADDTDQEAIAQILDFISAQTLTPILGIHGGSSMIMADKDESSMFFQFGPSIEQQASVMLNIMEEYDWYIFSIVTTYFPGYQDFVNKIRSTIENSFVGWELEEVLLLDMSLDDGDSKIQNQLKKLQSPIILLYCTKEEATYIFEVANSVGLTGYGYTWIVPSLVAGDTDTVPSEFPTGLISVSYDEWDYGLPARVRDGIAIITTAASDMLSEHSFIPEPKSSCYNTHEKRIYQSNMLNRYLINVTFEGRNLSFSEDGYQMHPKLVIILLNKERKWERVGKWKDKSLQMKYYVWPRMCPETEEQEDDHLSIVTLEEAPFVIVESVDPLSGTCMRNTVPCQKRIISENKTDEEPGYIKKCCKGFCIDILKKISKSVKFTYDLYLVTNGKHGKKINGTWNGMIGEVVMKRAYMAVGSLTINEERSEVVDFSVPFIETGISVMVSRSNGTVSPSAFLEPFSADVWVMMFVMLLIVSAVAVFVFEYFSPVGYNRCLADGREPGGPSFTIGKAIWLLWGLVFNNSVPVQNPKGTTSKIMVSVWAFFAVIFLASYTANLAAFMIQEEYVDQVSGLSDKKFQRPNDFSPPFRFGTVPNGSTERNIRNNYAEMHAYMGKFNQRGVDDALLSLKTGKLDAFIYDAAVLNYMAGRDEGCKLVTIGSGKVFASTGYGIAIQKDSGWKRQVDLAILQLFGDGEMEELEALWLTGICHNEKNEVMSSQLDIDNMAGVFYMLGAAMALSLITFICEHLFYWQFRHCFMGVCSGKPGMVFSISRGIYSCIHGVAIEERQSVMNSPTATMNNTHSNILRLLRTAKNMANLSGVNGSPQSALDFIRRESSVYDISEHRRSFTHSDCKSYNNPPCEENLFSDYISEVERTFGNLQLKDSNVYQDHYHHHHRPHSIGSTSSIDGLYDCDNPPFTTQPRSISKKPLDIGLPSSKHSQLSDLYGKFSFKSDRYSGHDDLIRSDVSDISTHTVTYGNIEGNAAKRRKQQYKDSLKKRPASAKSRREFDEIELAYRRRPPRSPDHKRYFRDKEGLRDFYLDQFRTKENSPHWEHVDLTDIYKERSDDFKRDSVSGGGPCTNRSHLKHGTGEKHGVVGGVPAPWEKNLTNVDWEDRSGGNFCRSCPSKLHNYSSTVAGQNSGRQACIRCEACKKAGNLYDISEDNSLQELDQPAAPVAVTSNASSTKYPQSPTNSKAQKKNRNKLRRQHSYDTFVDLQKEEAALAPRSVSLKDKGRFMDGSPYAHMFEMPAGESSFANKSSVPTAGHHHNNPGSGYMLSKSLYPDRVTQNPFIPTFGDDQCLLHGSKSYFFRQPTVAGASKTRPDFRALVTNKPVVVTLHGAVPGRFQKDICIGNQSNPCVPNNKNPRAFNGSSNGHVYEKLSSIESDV
Chain of Glutamate receptor ionotropic, NMDA 2B (Q00960 whole entry): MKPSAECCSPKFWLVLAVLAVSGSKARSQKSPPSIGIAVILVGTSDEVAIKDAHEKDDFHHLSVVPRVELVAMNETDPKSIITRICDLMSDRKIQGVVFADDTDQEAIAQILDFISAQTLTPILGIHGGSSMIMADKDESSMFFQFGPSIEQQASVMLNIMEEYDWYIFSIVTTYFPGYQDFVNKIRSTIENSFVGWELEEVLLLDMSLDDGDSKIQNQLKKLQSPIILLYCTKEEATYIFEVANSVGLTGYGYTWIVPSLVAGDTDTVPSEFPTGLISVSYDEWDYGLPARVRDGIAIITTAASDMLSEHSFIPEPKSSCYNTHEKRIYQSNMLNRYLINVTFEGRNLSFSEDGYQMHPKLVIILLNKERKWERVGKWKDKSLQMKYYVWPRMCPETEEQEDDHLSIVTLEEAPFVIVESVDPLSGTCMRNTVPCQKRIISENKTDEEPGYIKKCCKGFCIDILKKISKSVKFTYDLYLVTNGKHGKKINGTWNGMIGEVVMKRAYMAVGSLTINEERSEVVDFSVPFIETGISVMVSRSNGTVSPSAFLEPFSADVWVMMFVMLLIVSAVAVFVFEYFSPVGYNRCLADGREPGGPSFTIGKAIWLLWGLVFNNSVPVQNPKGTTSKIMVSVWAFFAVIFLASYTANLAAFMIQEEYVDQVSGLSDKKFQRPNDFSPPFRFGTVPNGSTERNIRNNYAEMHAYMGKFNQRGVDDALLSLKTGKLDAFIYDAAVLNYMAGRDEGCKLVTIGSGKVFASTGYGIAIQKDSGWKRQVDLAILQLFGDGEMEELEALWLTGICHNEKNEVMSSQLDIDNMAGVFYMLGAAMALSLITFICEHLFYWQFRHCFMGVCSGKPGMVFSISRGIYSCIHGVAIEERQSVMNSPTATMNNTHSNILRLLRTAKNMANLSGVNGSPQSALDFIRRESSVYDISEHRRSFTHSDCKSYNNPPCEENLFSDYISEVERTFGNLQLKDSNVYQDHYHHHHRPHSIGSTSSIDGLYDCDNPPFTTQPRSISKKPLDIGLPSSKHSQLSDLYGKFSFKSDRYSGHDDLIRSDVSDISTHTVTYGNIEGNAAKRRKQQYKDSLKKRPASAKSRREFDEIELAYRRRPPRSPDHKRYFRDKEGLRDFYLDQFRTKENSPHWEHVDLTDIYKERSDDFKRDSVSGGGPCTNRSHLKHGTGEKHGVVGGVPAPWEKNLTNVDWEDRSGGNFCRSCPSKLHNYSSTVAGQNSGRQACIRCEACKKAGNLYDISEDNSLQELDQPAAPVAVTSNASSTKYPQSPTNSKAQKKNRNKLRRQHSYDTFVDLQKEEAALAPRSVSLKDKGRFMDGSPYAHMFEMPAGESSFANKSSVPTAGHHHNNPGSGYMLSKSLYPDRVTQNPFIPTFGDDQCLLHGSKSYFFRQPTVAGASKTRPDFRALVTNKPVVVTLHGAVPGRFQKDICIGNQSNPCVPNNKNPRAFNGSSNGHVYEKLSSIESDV

| SMILES | Ki [1] | Ratio [2] | half-life [3] | half-life [5] | other results |
| --- | --- | --- | --- | --- | --- |
| O=C(CN1CCC(Cc2ccc([N+](=O)[O-])cc2)CC1)c1ccc(O)cc1 | 200 nM | 18 |  |  |  |
| CC(C(O)c1ccc(N)cc1)N1CCC(Cc2ccccc2)CC1 (racemic; erythro) [listing 1 of 2 here] | 97 nM |  |  |  |  |
| CC(C(=O)c1ccc(N=C=S)cc1)N1CCC(Cc2ccccc2)CC1 (stereo not given) | 679 nM | 62 | 0.054 h | 20 h | inhibition [4]: 8% |
| Oc1ccc(C(O)CN2CCC(Cc3ccccc3)CC2)cc1 (stereo not given) | 62 nM | 16 |  |  |  |
| CC(C(O)c1ccc(N)cc1)N1CCC(Cc2ccccc2)CC1 (racemic; threo) [listing 1 of 2 here] | 300 nM |  |  |  |  |
| CC(C(=O)c1ccc(N)cc1)N1CCC(Cc2ccccc2)CC1 (stereo not given) | 58 nM | 1 |  |  |  |
| C=C(CN1CCC(Cc2ccccc2)CC1)C(=O)c1ccc([N+](=O)[O-])cc1 | 248 nM | 23 | 1.03 h | 5 h |  |
| CC(=O)Nc1ccc(C(=O)C(C)N2CCC(Cc3ccccc3)CC2)cc1 (stereo not given) | 107 nM | 10 |  |  |  |
| CC(C(=O)c1ccc(NC(=O)CCl)cc1)N1CCC(Cc2ccccc2)CC1 (stereo not given) | 493 nM | 45 | 1.9 h | > 24 h | Ratio IC50 [6]: 130; IC50 [7]: 230000 nM; inhibition [8]: 25%; EC50 [9]: > 100000 nM; IC50 [10]: 14000 nM |
| O=C(CN1CCC(Cc2ccccc2)CC1)c1ccc(O)cc1 | 141 nM | 13 |  |  |  |
| O=C(CN1CCC(Cc2ccc(N=C=S)cc2)CC1)c1ccc(O)cc1 | 245 nM | 22 | 0.383 h | > 24 h | Ratio IC50 [6]: 145; IC50 [7]: 570000 nM; EC50 [9]: > 100000 nM; IC50 [10]: 16000 nM; IC50 [11]: 16000 nM |
| CC(C(O)c1ccc(N)cc1)N1CCC(Cc2ccccc2)CC1 (racemic; erythro) [listing 2 of 2 here] |  | 8.8 |  |  |  |
| C=C(CN1CCC(Cc2ccccc2)CC1)C(=O)c1ccc(OC)cc1 | 527 nM | 48 | 0.117 h | 5 h | Ratio IC50 [6]: 640; inhibition [8]: 11%; Activity [12]: inactive; EC50 [9]: > 100000 nM; IC50 [10]: 70000 nM |
| CC(C(O)c1ccc(N)cc1)N1CCC(Cc2ccccc2)CC1 (racemic; threo) [listing 2 of 2 here] |  | 27 |  |  |  |
